Source: PMC4841444 (Lipids, 2015)

Tests used:
recombinant HIV-1-RT = recombinant HIV-1-RT (Human immunodeficiency virus type 1 group M subtype B, UniProt P03366); assay: Reverse Transcriptase Colorimetric Assay; format: biochemical
[1] = Cytotoxicity against PBMC; format: cell-based; conditions: human, peripheral blood mononuclear cells (PBMC)
Procedure, shortened: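 PBMCs from healthy volunteers, grown in IL-2-supplemented medium, seeded at 20,000 cells/well and exposed to fatty acids at 5–500 µM final. Incubation 3 days at 37 °C in humidified 5% CO2. Viability read by MTT.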

HIV-1 RT = conditions: read-out: IC50 against HIV-1 RT; non-competitive inhibitor; cited from earlier work

| SMILES | IC50 (recombinant HIV-1-RT) [µM] | IC50 at 3 days [1] [µM] | inhibition of the HIV-1 RT enzyme (in words) (recombinant HIV-1-RT; recombinant HIV-1 RT, colorimetric assay) | IC50 (HIV-1 RT) [µM] |
| --- | --- | --- | --- | --- |
| CCCCCCCCCCCCCC#CCCCCC(=O)O [6-Icosynoic acid] | > 1000 |  |  |  |
| CCCCCCCCCCCCCCCCCCCC#CCCCC(=O)O [1a, 5-Pentacosynoic acid] | 24 ± 1 | > 500 |  |  |
| CCCCCCCCCCCCCCCCCCCCCCCCC(=O)O [Pentacosanoic acid] |  |  | does not inhibit HIV-1 RT at all |  |
| CCCCCCCCCCCCCCCC#CCCCCCCCC(=O)O [1b, 9-Pentacosynoic acid] |  | > 500 |  |  |
| CCCCCCCCCCCCCCCCCCCCCCC#CC(=O)O [2-Pentacosynoic acid] | 566 ± 1 |  |  |  |
| CCCCCCCCCCCCCCCCCCC/C=C\CCCC(=O)O [2a, (5Z)-5-Pentacosenoic acid] | 38 ± 1 | > 500 |  |  |
| CCCCCCCCCCC#CCCCCC(=O)O [6-Heptadecynoic acid] | > 1000 |  |  |  |
| CCCCCCCCCCCCCCC/C=C\CCCCCCCC(=O)O [2b, (9Z)-9-Pentacosenoic acid] | 54 ± 1 | > 500 |  |  |
| CCCCCCCC/C=C\CCCCCCCCCCCCCC(=O)O [Nervonic acid, cis-15-tetracosenoic acid] | 12 ± 1 | > 500 |  | 4.8 |
| CCCCCCCCCCCCCCCC(=O)O [Palmitic acid] | > 1000 |  |  |  |
